For five compounds, inhibition and Activity results are on record in ChEMBL document CHEMBL1146361, “Studies on acyclic pyrimidines as inhibitors of mycobacteria” (Bioorg Med Chem, 2007).

The source made the active and inactive calls. No cut-off for these calls is given here.

In assay [1] the test system is Mycobacterium avium. Put plainly: Antimycobacterial activity against Mycobacterium avium ATCC 25291 at 1 ug/mL after 24 to 48 hrs by MABA. It counts as functional. The gist of the method:
(§1)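 Compounds in DMSO (100× highest final concentration), diluted in 7H9GC; tested at 100, 50, 10 and 1 µg/mL in triplicate, three experiments. Frozen inoculum diluted in 7H9GC. Read visually and spectrophotometrically. […], mean given. Visual MIC = lowest concentration preventing blue-to-pink change.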

Assay [2] concerns Mycobacterium avium. As to the kind of experiment: Antimycobacterial activity against Mycobacterium avium ATCC 25291 at 2 ug/mL after 24 to 48 hrs by MABA. It counts as functional.
For assay [3], the system named is Mycobacterium tuberculosis. Put plainly: microbe, parasite or virus in culture. Particulars: H37Ra.
The subject of assay [4] is Mycobacterium tuberculosis. As to the kind of experiment: Antimycobacterial activity against Mycobacterium tuberculosis H37Ra at 100 ug/mL after 24 to 48 hrs by MABA. It is filed as functional. The essentials:
as §1

For assay [5], the system named is Mycobacterium tuberculosis. As to the kind of experiment: Antimycobacterial activity against Mycobacterium tuberculosis H37Ra at 50 ug/mL after 24 to 48 hrs by MABA. It counts as functional. The essentials:
as §1

For assay [6], the system named is Mycobacterium tuberculosis. As to the kind of experiment: Antimycobacterial activity against Mycobacterium tuberculosis H37Ra at 10 ug/mL after 24 to 48 hrs by MABA. It is filed as functional. The essentials:
as §1

Assay [7] deals with Mycobacterium avium. Put plainly: Antimycobacterial activity against Mycobacterium avium ATCC 25291 at 100 ug/mL after 24 to 48 hrs by MABA. It counts as functional. The gist of the method: as §1
Assay [8] concerns Mycobacterium avium. As to the kind of experiment: Antimycobacterial activity against Mycobacterium avium ATCC 25291 at 50 ug/mL after 24 to 48 hrs by MABA. It is filed as functional. The essentials:
as §1

For the next assay, the system named is Staphylococcus aureus. As to the kind of experiment: Antibacterial activity against Staphylococcus aureus up to 100 ug/ml after 16 to 20 hrs by broth microdilution method. It is filed as functional, organism-based.
Assay [9] deals with Staphylococcus epidermidis. Put plainly: Antibacterial activity against Staphylococcus epidermidis up to 100 ug/ml after 16 to 20 hrs by broth microdilution method. It is filed as functional, organism-based.
The subject of another assay is Enterococcus faecalis. Put plainly: Antibacterial activity against Enterococcus faecalis up to 100 ug/ml after 16 to 20 hrs by broth microdilution method. It is filed as functional, organism-based.
In another assay the test system is Bacillus subtilis. As to the kind of experiment: Antibacterial activity against Bacillus subtilis up to 100 ug/ml after 16 to 20 hrs by broth microdilution method. It counts as functional, organism-based.
The subject of a further assay is Streptococcus pneumoniae. As to the kind of experiment: Antibacterial activity against Streptococcus pneumoniae up to 100 ug/ml after 16 to 20 hrs by broth microdilution method. It counts as functional, organism-based.
The subject of a further assay is Salmonella typhimurium. As to the kind of experiment: Antibacterial activity against Salmonella Typhimurium up to 100 ug/ml after 16 to 20 hrs by broth microdilution method. Particulars: Salmonella enterica subsp. enterica serovar Typhimurium. It counts as functional, organism-based.
A further assay relates to Escherichia coli. Put plainly: Antibacterial activity against Escherichia coli up to 100 ug/ml after 16 to 20 hrs by broth microdilution method. It counts as functional, organism-based.
The next assay deals with Proteus vulgaris. As to the kind of experiment: Antibacterial activity against Proteus vulgaris up to 100 ug/ml after 16 to 20 hrs by broth microdilution method. It counts as functional, organism-based.
For a further assay, the system named is Pseudomonas aeruginosa. Put plainly: Antibacterial activity against Pseudomonas aeruginosa up to 100 ug/ml after 16 to 20 hrs by broth microdilution method. It is filed as functional, organism-based.
The next assay has as its system HepG2. Put plainly: Toxicity against HepG2 cells. As to conditions: Homo sapiens. It counts as functional, cell-based.
Assay [10] concerns Mycobacterium avium. As to the kind of experiment: Antimycobacterial activity against Mycobacterium avium ATCC 25291 at 10 ug/mL after 24 to 48 hrs by MABA. It counts as functional. The gist of the method:
as §1

`CO[C@H]1/C=C/O[C@@]2(C)Oc3c(C)c(O)c4c(O)c(c(/C=N/N5CCN(C)CC5)c(O)c4c3C2=O)NC(=O)/C(C)=C\C=C\[C@H](C)[C@H](O)[C@@H](C)[C@@H](O)[C@@H](C)[C@H](OC(C)=O)[C@@H]1C` [RIFAMPIN]: the inhibition at 1 µg/mL (with Mycobacterium avium [1]; in [3]) was 100% each time. Moreover, testing at 2 µg/mL with Mycobacterium avium [2] gave an inhibition of 90%.
For the compound `CCCCCCCCCCC#Cc1cn(COC(CO)CO)c(=O)[nH]c1=O`, the inhibition at 100 µg/mL (in assay [4]; in the assay on Mycobacterium avium [7]) was 100% in each case. In addition, the inhibition at 50 µg/mL in assay [5] worked out at 100%; with Mycobacterium avium [8] it was 25%. The inhibition at 10 µg/mL in [6] amounted to 50%. The outcome (in the assay on Staphylococcus aureus; in [9]; in the assay on Enterococcus faecalis; in the assay on Bacillus subtilis; in the assay with Streptococcus pneumoniae; in the assay on Salmonella typhimurium) was inactive. Also, the outcome in the assay on Escherichia coli, with Proteus vulgaris and in the assay on Pseudomonas aeruginosa was inactive. In addition, the Activity entry in the assay on HepG2 was “Not toxic”.
Turning to `[N-]=[N+]=NC(CCl)c1cn(COCCO)c(=O)[nH]c1=O` (stereo unspecified), the inhibition at 100 µg/mL (in assay [4]; in the assay on Mycobacterium avium [7]) was 100% each time. Further, the inhibition at 50 µg/mL (in assay [5]; with Mycobacterium avium [8]) was 100% each time. For the same compound, the inhibition at 10 µg/mL (in [6]; in the assay on Mycobacterium avium [10]) was 50% each time. In addition, the outcome (in the assay with Staphylococcus aureus; in assay [9]; with Enterococcus faecalis; in the assay with Bacillus subtilis; with Streptococcus pneumoniae; with Salmonella typhimurium) was inactive. In addition, the outcome with Escherichia coli, with Proteus vulgaris and in the assay on Pseudomonas aeruginosa was inactive. In addition, the Activity entry in the assay with HepG2 is “Not toxic”.
For the compound `C=C(N=[N+]=[N-])c1cn(COCCO)c(=O)[nH]c1=O`, the inhibition at 100 µg/mL is 100% in [4] and 50% with Mycobacterium avium [7]. Moreover, the results for the inhibition at 50 µg/mL (in [5]; in the assay on Mycobacterium avium [8]) were 100% and 50%, respectively. The inhibition at 10 µg/mL in [6] was 25%; with Mycobacterium avium [10] it was 50%. In addition, the result (in the assay with Staphylococcus aureus; in assay [9]; in the assay with Enterococcus faecalis; with Bacillus subtilis; with Streptococcus pneumoniae; with Salmonella typhimurium) was inactive. Moreover, the result in the assay with Escherichia coli, with Proteus vulgaris and with Pseudomonas aeruginosa was inactive. In the assay with HepG2, the Activity result is “Not toxic”.
For `CC[C@H]1OC(=O)[C@H](C)[C@@H](O[C@H]2C[C@@](C)(OC)[C@@H](O)[C@H](C)O2)[C@H](C)[C@@H](O[C@@H]2O[C@H](C)C[C@H](N(C)C)[C@H]2O)[C@](C)(OC)C[C@@H](C)C(=O)[C@H](C)[C@@H](O)[C@]1(C)O` [CLARITHROMYCIN], the inhibition at 2 µg/mL in the assay with Mycobacterium avium [2] was found to be 95%.
